ChEMBL document CHEMBL2346537, “Phenylimino-2H-chromen-3-carboxamide derivatives as novel small molecule inhibitors of β-secretase (BACE1)” (Bioorg Med Chem, 2013)

Assays:
Beta-secretase 1 = Beta-secretase 1 (Homo sapiens, UniProt P56817); test: Inhibition of BACE1 (unknown origin) expressed in baculovirus expression system using Rh-EVNLDAEFK-Quencher as substrate after 90 mins by FRET assay
[1] = Cytotoxicity against mouse Neuro2a cells expressing APP Swedish mutant assessed as cell viability at 5 uM after 24 hrs by MTT assay relative to control; format: cell-based, N2a; settings: read-out: Activity
How it was run: (§1)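 N2a-APPswe cells seeded at 2 × 10⁵ cells/ml (8 × 10⁴/well), grown overnight at 37 °C, then dosed as in the Aβ assay (DMSO diluted in medium, final DMSO under 0.5%). MTT 0.5 mg/ml added for 4 h at 37 °C, formazan dissolved in DMSO, read at 570 nm with 655 nm background. Viability given as percent of untreated control. Average of 3–4 experiments ± SEM.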

[2] = molecular target: Beta-secretase 1 (Mus musculus) (UniProt P56818); test: Inhibition of BACE1 in mouse Neuro2a cells expressing APP Swedish mutant assessed as inhibition of amyloid beta (1 to 40) production at 5 uM after 24 hrs by sandwich ELISA relative to control; format: cell-based
Beta-secretase 1 (Mus musculus), sequence (P56818 whole entry): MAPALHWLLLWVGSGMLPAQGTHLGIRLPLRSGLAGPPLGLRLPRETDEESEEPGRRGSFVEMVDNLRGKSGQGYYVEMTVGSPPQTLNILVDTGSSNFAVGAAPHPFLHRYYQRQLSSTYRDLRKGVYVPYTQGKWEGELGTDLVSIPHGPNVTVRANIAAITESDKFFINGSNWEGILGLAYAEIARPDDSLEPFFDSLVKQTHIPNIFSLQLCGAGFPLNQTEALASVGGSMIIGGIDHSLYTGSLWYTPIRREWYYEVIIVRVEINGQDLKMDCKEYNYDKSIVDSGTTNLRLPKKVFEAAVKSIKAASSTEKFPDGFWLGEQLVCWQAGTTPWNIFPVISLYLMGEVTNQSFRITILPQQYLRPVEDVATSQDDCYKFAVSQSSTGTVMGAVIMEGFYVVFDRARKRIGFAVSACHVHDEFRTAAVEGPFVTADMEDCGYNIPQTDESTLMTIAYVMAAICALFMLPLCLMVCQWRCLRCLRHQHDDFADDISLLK
How it was run: (§2)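 N2a-APPswe cells seeded at 2 × 10⁵ cells/ml and incubated overnight at 37 °C. Medium replaced, compound in growth medium added (DMSO under 0.5%), incubated 24 h. Conditioned medium collected with 0.1 mM PMSF. Human Aβ1–40 measured by colorimetric sandwich ELISA at 450 nm. Percent inhibition relative to untreated cells, 2–3 experiments ± SEM.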

[3] = molecular target: Beta-secretase 1 (Mus musculus) (UniProt P56818); test: Inhibition of BACE1 in mouse Neuro2a cells expressing APP Swedish mutant assessed as inhibition of amyloid beta (1 to 40) production at 10 uM after 24 hrs by sandwich ELISA relative to control; format: cell-based; how it was run: as §2
[4] = Cytotoxicity against mouse Neuro2a cells expressing APP Swedish mutant assessed as cell viability at 10 uM after 24 hrs by MTT assay relative to control; format: cell-based, N2a; settings: read-out: Activity; how it was run: as §1

Beta-secretase 1, sequence (P56817 whole entry): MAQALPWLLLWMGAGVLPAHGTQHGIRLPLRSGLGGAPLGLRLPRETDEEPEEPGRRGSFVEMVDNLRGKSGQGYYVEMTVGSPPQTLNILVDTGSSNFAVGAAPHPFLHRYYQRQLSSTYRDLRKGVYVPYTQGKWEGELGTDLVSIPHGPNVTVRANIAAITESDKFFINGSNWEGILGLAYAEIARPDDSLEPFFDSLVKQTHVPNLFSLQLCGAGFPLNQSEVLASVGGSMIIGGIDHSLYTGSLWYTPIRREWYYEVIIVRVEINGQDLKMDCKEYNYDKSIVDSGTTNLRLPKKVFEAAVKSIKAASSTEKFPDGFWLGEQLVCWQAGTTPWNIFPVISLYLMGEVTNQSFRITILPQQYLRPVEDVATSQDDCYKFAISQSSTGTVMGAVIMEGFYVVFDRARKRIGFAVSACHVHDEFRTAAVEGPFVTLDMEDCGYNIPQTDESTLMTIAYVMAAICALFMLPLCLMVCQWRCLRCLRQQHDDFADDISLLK

| SMILES | IC50 (Beta-secretase 1) [nM] | inhibition [2] [%] | inhibition [3] [%] | viability at 24 h, 5 µM [1] [%] | viability at 24 h, 10 µM [4] [%] |
| --- | --- | --- | --- | --- | --- |
| COc1ccc(C(=O)N2CCN(c3ccc(Br)cc3NC(=O)c3cc4ccccc4o/c3=N\c3ccccc3)CC2)cc1 | > 10000 |  |  |  |  |
| CC(C)(C)OC(=O)N1CCN(c2ccc(Br)cc2NC(=O)c2cc3ccccc3oc2=N)CC1 | > 10000 |  |  |  |  |
| CC(C)C[C@H](NC(=O)[C@H](CC(N)=O)NC(=O)[C@@H](NC(=O)[C@@H](N)CCC(=O)O)C(C)C)[C@@H](O)CC(C)C(=O)N[C@@H](C)C(=O)N[C@@H](CCC(=O)O)C(=O)N[C@@H](Cc1ccccc1)C(=O)O (single isomer, unassigned) |  |  |  | < 70 | < 70 |
| COc1cccc2cc(C(=O)Nc3cc(Br)ccc3N3CCN(Cc4ccccc4)CC3)/c(=N/c3ccccc3)oc12 | > 10000 |  |  |  |  |
| COc1ccccc1C(=O)N1CCN(c2ccc(Br)cc2NC(=O)c2cc3ccccc3o/c2=N\c2ccccc2)CC1 | 25700 |  |  |  |  |
| COc1cccc2cc(C(=O)Nc3cc(Br)ccc3N3CCN(Cc4ccccc4)CC3)c(=N)oc12 | > 10000 |  |  |  |  |
| N#CCCCN1CCN(c2ccc(Br)cc2NC(=O)c2cc3ccccc3o/c2=N\c2ccccc2)CC1 | > 10000 |  |  |  |  |
| O=C(Nc1cc(Br)ccc1N1CCN(C(=O)c2cccc(Cl)c2)CC1)c1cc2ccccc2o/c1=N\c1ccccc1 | > 10000 |  |  |  |  |
| O=C(Nc1cc(Br)ccc1N1CCN(C(=O)c2cccc([N+](=O)[O-])c2)CC1)c1cc2ccccc2o/c1=N\c1ccccc1 | 26400 |  |  |  |  |

More lines, in order of falling IC50 (Beta-secretase 1), values ahead:

| IC50 (Beta-secretase 1) [nM] | inhibition [2] [%] | inhibition [3] [%] | SMILES | viability at 24 h, 5 µM [1] [%] | viability at 24 h, 10 µM [4] [%] |
| --- | --- | --- | --- | --- | --- |
| 9810 |  |  | CC(C)(C)OC(=O)N1CCN(c2ccc(Br)cc2NC(=O)c2cc3ccccc3o/c2=N\c2ccccc2)CC1 |  |  |
| 9270 |  |  | O=C(Nc1cc(Br)ccc1N1CCNCC1)c1cc2ccccc2o/c1=N\c1ccccc1 |  |  |
| 3550 |  |  | O=C(Nc1cc(Br)ccc1N1CCN(C(=O)c2cccs2)CC1)c1cc2ccccc2o/c1=N\c1ccccc1 |  |  |
| 1220 | 26.4 | 58.3 | N=c1oc2ccccc2cc1C(=O)Nc1cc(Br)ccc1N1CCN(Cc2ccccc2)CC1 | 99.7 | 98.9 |
| 928 | 37.8 | 57.6 | O=C(Nc1cc(Br)ccc1N1CCN(CCc2cc3ccccc3[nH]2)CC1)c1cc2ccccc2o/c1=N\c1ccccc1 | 105 | 111 |
| 854 |  |  | O=C(Nc1cc(Br)ccc1N1CCN(CCCCN2C(=O)c3ccccc3C2=O)CC1)c1cc2ccccc2o/c1=N\c1ccccc1 |  |  |
| 849 | 41.3 | 48.2 | O=C(Nc1cc(Br)ccc1N1CCN(CCO)CC1)c1cc2ccccc2o/c1=N\c1ccccc1 | 105 | 101 |
| 741 | 53.1 | 65.8 | O=C(Nc1cc(Br)ccc1N1CCN(C(=O)c2ccco2)CC1)c1cc2ccccc2o/c1=N\c1ccccc1 | 93 | 95.4 |
| 578 |  | 22.9 | COc1ccc(CN2CCN(c3ccc(Br)cc3NC(=O)c3cc4ccccc4o/c3=N\c3ccccc3)CC2)cc1 | 101 | 98.3 |
| 503 | 60.9 | 64.7 | O=C(Nc1cc(Br)ccc1N1CCN(Cc2ccccc2)CC1)c1cc2ccccc2o/c1=N\c1ccccc1 | 102 | 95 |
| 326 | 44.3 |  | O=C(Nc1cc(Br)ccc1N1CCN(CCCN2C(=O)c3ccccc3C2=O)CC1)c1cc2ccccc2o/c1=N\c1ccccc1 | 101 |  |
| 119 |  | 51.8 | N#Cc1cccc(CN2CCN(c3ccc(Br)cc3NC(=O)c3cc4ccccc4o/c3=N\c3ccccc3)CC2)c1 | 91.2 | 88.7 |
| 98 | 13.6 | 39.4 | O=C(Nc1cc(Br)ccc1N1CCN(CCN2C(=O)c3ccccc3C2=O)CC1)c1cc2ccccc2o/c1=N\c1ccccc1 | 108 | 96.5 |
